These results are taken from ChEMBL document CHEMBL1139747, “Pyridine-2-propanoic acids: Discovery of dual PPARalpha/gamma agonists as antidiabetic agents” (Bioorg Med Chem Lett, 2006).

Molecules are shown by their SMILES. pEC50, pKi: −log10 of the molar value.

Series [1] deals with T1, Peroxisome proliferator-activated receptor alpha (Homo sapiens, UniProt Q07869).
T1 sequence (Q07869 whole entry): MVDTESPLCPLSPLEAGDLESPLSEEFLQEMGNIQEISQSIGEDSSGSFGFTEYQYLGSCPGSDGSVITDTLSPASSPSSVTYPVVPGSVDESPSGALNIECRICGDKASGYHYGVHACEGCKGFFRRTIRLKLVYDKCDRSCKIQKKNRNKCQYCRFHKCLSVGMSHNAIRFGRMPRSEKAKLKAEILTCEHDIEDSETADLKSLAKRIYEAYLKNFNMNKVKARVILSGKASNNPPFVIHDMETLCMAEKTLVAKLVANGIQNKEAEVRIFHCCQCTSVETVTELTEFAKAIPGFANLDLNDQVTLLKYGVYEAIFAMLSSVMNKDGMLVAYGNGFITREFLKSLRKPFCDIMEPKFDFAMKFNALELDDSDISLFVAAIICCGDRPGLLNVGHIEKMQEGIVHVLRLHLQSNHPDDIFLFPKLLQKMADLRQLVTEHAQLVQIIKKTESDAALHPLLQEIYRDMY
The experiment in a line: Displacement of radiolabeled GW-2331 from human PPAR alpha by SPA assay.

In series [2] the target is T1, Peroxisome proliferator-activated receptor alpha. The experiment in a line: Agonist activity at human PPAR alpha in HepG2 cells by PPAR-GAL4 transactivation assay. Format: functional, cell-based.
Series [3] deals with T2, Peroxisome proliferator-activated receptor alpha (Homo sapiens) (UniProt Q07869).
T2 sequence (whole entry): T1 sequence (Q07869 whole entry)
The experiment in a line: Agonist activity at human PPAR alpha in HepG2 cells by PPAR-GAL4 transactivation assay relative to GW-2331. It counts as functional, cell-based. In outline:
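Human PPARα–GAL4 chimera in HepG2 cells, transactivation read-out. Compounds titrated. EC50 taken as the concentration giving half of the compound's own maximal response. Percent maximal activation expressed relative to GW2331 as the standard full agonist. Where no plateau was reached, only maximal activity was reported.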

The target of series [4] is T3, Peroxisome proliferator-activated receptor gamma (Homo sapiens, UniProt P37231).
T3 sequence (P37231 whole entry): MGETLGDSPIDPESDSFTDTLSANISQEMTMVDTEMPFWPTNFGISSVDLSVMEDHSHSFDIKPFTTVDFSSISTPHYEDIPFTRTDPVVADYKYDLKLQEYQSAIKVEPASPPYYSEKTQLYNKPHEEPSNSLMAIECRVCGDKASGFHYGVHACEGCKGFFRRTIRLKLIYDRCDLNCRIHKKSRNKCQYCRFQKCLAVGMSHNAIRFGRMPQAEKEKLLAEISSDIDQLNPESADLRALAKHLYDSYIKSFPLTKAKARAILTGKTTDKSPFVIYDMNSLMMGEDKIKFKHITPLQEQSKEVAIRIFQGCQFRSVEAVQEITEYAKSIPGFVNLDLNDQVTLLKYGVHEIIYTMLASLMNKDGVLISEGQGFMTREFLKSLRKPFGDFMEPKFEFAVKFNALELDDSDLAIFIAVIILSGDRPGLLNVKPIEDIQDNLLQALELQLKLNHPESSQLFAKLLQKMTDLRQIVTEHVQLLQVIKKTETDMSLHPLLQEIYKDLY
Description: Displacement of radiolabeled darglitazone from human PPAR gamma by SPA assay.

Series [5] addresses T3, Peroxisome proliferator-activated receptor gamma. The experiment in a line: Agonist activity at human PPAR gamma in HepG2 cells by PPAR-GAL4 transactivation assay. It counts as functional, cell-based.
In series [6] the test system is Mus musculus. Description: Reduction of plasma glucose in db/db mouse at 3 mg/kg, po after 8 day. Format: functional. Further details: scale not given: the % may be the effect or the level left.
Series [7] deals with Mus musculus. The experiment in a line: Reduction of plasma glucose in db/db mouse at 30 mg/kg, po after 8 day. Also on record: scale not given: the % may be the effect or the level left. Format: functional.
Series [8] concerns Mus musculus. Description: Reduction of plasma triglycerides in db/db mouse at 3 mg/kg, po after 8 day. Further details: scale not given: the % may be the effect or the level left. It counts as functional.
Series [9] concerns Mus musculus. Description: Reduction of plasma triglycerides in db/db mouse at 30 mg/kg, po after 8 day. It counts as functional. Also on record: scale not given: the % may be the effect or the level left.
In series [10] the test system is Mus musculus. Description: Reduction of hematocrit in db/db mouse at 3 mg/kg, po after 8 day. It counts as functional. Also on record: scale not given: the % may be the effect or the level left.
The test system of series [11] is Mus musculus. The experiment in a line: Reduction of hematocrit in db/db mouse at 30 mg/kg, po after 8 day. Format: functional. Further details: scale not given: the % may be the effect or the level left.
Series [12] concerns Mus musculus. The experiment in a line: Increase in body weight in db/db mouse at 3 mg/kg, po after 8 day. Format: functional.
Series [13] relates to Mus musculus. The experiment in a line: Increase in body weight in db/db mouse at 30 mg/kg, po after 8 day. It counts as functional.
Series [14] concerns the target T2, Peroxisome proliferator-activated receptor alpha (Homo sapiens). To be noted: 100 uM.
A short description of series [15]: Clearance in iv dosed Sprague-Dawley rat. It counts as ADME, organism-based. To be noted: in vivo. The essentials: (§1)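 Male Sprague–Dawley rats were given the compound both orally and intravenously. Clearance comes from the iv leg. Half-life and AUC come from the oral leg, with AUC reported dose-normalized. Oral bioavailability compares the oral and iv exposures.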

The nature of series [16]: Half life in orally dosed Sprague-Dawley rat. Format: ADME, organism-based. To be noted: in vivo, po. The essentials: as §1
Series [17] in a line: Oral bioavailability in Sprague-Dawley rat. It counts as ADME, organism-based. To be noted: in vivo. The essentials: as §1
The nature of series [18]: AUC in orally dosed Sprague-Dawley rat. To be noted: plasma, po. Format: ADME, organism-based. The essentials: as §1

For `CCOC(Cc1ccc(OCCCc2nc(-c3ccccc3)oc2C)cn1)C(=O)O` (stereo unspecified), the pKi – broadly, the Ki on a negative log10 scale, so that one unit is a factor of ten – in [1] is 6.08. For the same compound, the pEC50 (commonly the negative decadic logarithm of the EC50, by convention in mol/L) in series [2] was 6.05. The compound further displayed an Activity in series [3] of 76%.

Regarding `CCOC(Cc1ccc(OCCc2nc(-c3ccccc3)oc2C)cn1)C(=O)O` (stereo unspecified), the pKi in [4] was 7.14; in series [1], 5.70. In addition, the results for the pEC50 in series [5] and in series [2] were 6.89 and 5.91, respectively. In series [3], this compound displayed an Activity of 100%.

As for `CN(CCOc1ccc(CC2SC(=O)NC2=O)cc1)c1ccccn1` (stereo unspecified) [ROSIGLITAZONE], the Activity stood at 51% with Mus musculus [6]; 74% in the series with Mus musculus [7]; 83% in the series on Mus musculus [8]; 106% in the series with Mus musculus [9]; 1.2% in the series with Mus musculus [10]; 5.2% with Mus musculus [11]. In addition, the Activity with Mus musculus [12] was determined as 9.5%; with Mus musculus [13], 17.4%. For the same compound, in series [14], the inhibition (usually the relative decrease from the control value, in per cent) amounted to 45%.

`COC(C)(Cc1ccc(OCCc2nc(-c3ccccc3)oc2C)cn1)C(=O)O` (stereo unspecified): the negative-log Ki (pKi) in series [4] was 5.80; in [1], 5.32. The negative-log EC50 (pEC50) is 6.47 in series [5] and 6.05 in series [2]. In series [3], this compound returned an Activity of 114%.

For the compound `Cc1oc(-c2ccccc2)nc1CCOc1ccc(CC2(C(=O)O)CCCCO2)nc1` (stereo unspecified), the pEC50 in series [5] and in [2] was less than 5.00 throughout. This compound also yielded an Activity in series [3] of 5%.

As to `Cc1oc(-c2ccccc2)nc1CCOc1ccc(C[C@]2(C(=O)O)CCCO2)nc1`, the clearance (usually the volume of plasma or blood freed of the substance per unit of time) in series [15] was 16.7 mL/min/kg. In addition, the half-life (as a rule, how long it takes for the measured level to halve) in series [16] was 1.6 h. Moreover, the Activity with Mus musculus [6] is 74%; in the series with Mus musculus [7], 94%; in the series on Mus musculus [8] it was 105%; in the series on Mus musculus [9] it was 119%; with Mus musculus [10], 4.3%; in the series on Mus musculus [11] it was 4.4%. Besides, the Activity in the series on Mus musculus [12] came out at 15.5%; in the series on Mus musculus [13], 20.5%; in [3] it was 97%. The bioavailability (commonly the share of a dose that reaches the circulation, judged against a reference dose that is usually intravenous) in series [17] came to 58%. Besides, in series [18], the AUC – broadly, the area under the concentration-time curve, a measure of exposure – is 1200 ng·h/mL.

As to `Cc1oc(-c2ccc(Cl)cc2)nc1CCOc1ccc(CC2(C(=O)O)CCCO2)nc1` (stereo unspecified), the pEC50 in series [5] was 6.89; in [2] it was 7.32. In series [3], the Activity was 122%.

As for `COc1cccc(-c2nc(CCOc3ccc(CC4(C(=O)O)CCCO4)nc3)c(C)o2)c1` (stereo unspecified), the pEC50 is 8.30 in series [5] and 5.80 in series [2]. Also, the Activity in series [3] amounted to 98%.

Compound `COc1ccc(-c2nc(CCOc3ccc(CC4(C(=O)O)CCCO4)nc3)c(C)o2)cc1` (stereo unspecified) had a pKi in series [1] of 6.08. For the same compound, the pEC50 in series [5] is 6.98; in series [2], 6.36. In [3], this compound gave an Activity of 95%.

On to `Cc1oc(-c2ccccc2)nc1CCOc1ncc(CC2(C(=O)O)CCCO2)cn1` (stereo unspecified), for which the results for the negative logarithm of the EC50 (pEC50) in [5] and in [2] were 5.60 and less than 5.00, respectively. In addition, the Activity in [3] stood at 58%.

As for `Cc1oc(-c2ccccc2)nc1CCOc1cnc(CC2(C(=O)O)CCCO2)cn1` (stereo unspecified), the pKi in series [4] was 6.80; in [1], 5.46. The pEC50 is 6.81 in series [5] and 5.72 in series [2]. Moreover, in series [3], the Activity is 77%.

Take `COC(Cc1ccc(OCCc2nc(-c3ccccc3)oc2C)cn1)C(=O)O` (stereo unspecified): the values for the negative-log Ki (pKi) in [4] and in series [1] were 6.46 and 5.43, respectively. The figures for the pEC50 in [5] and in [2] were 6.55 and 5.50, respectively. The compound further yielded an Activity in series [3] of 95%.

Compound `Cc1oc(-c2ccccc2)nc1CCOc1ccc(C[C@@]2(C(=O)O)CCCO2)nc1` showed an Activity in [3] of 6%.

For the compound `Cc1cccc(-c2nc(CCOc3ccc(CC4(C(=O)O)CCCO4)nc3)c(C)o2)c1` (stereo unspecified), the pEC50 in series [5] is 7.92; in series [2], 6.06. In series [3], the Activity was determined as 93%.

`Cc1oc(-c2ccccc2)nc1CCOc1ccc(CC2(C(=O)O)CCCO2)nc1` (stereo unspecified): the Activity in series [3] was 90%.
